Measurements of several laboratories.
Lines come from different studies, so protocols differ.
Organism: Mycolicibacterium smegmatis
Effect on: microbial growth

Compound	technique	strain	time	MIC
C/C(=N\NC(=N)N)c1cccc(/C(C)=N/NC(=N)N)c1		MC2155		15.6 to 31.3 µM
CC(C)CC=CC=CC(=O)NC(CC(N)=O)C(=O)NC1C(=O)NC(c2ccc(O)cc2)C(=O)NC(CCCN)C(=O)NC(C(C)O)C(=O)NC(c2ccc(O)cc2)C(=O)NC(c2ccc(O)cc2)C(=O)NC(C(C)O)C(=O)NC(Cc2ccccc2)C(=O)NC(CCCN)C(=O)NC(c2ccc(OC3OC(CO)C(O)C(O)C3OC3OC(CO)C(O)C(O)C3O)cc2)C(=O)NC(C(C)O)C(=O)NC(c2ccc(O)cc2)C(=O)NCC(=O)NC(CC(C)C)C(=O)NC(C)C(=O)NC(c2ccc(O)c(Cl)c2)C(=O)OC1C(N)=O (stereo not shown)	resazurin	ATCC607	72 h	3.25 µg/mL
NNC(=O)c1ccncc1				1 µg/mL
O=C(Nc1ccc2c(c1)OC(F)(F)O2)Nc1ccc(Cl)c(C(F)(F)F)c1		MC2155		6 µM
NNC(=O)c1ccncc1	agar dilution			12.5 µg/mL
CC(C)=CCC/C(C)=C/CNCCOc1cccc2ccccc12				12 µg/mL
O=C(Nc1ncc([N+](=O)[O-])s1)c1ccccn1	agar dilution	MC^2155		100 µM
CNC(C)C1CCC(N)C(OC2C(N)CC(N)C(OC3OCC(C)(O)C(NC)C3O)C2O)O1 (stereo not shown)	broth dilution		72 h	1 µg/mL
Nc1ccc(C(=O)O)c(O)c1	broth dilution	MC^2155		1.25 µg/mL
CC(C)=CCC/C(C)=C/CNCCNC1C2CC3CC(C2)CC1C3 (stereo not shown)				3.1 µg/mL
COC1C(O)C(n2ccc(=O)[nH]c2=O)OC1C(OC1OC(C(=O)NC2CCCCNC2=O)=CC(O)C1O)C(N)=O (stereo not shown)	broth dilution	ATCC607		6.5 µg/mL
CO[C@H]1/C=C/O[C@@]2(C)Oc3c(C)c(O)c4c(O)c(c(/C=N/N5CCN(C)CC5)c(O)c4c3C2=O)NC(=O)/C(C)=C\C=C\[C@H](C)[C@H](O)[C@@H](C)[C@@H](O)[C@@H](C)[C@H](OC(C)=O)[C@@H]1C	resazurin	ATCC607	72 h	1.58 µg/mL
CC(C)=CCC/C(C)=C/C[N+](C)(C)CCOC1C2CC3CC(C2)CC1C3.[I-] (stereo not shown)				12 µg/mL
